# According to ChEMBL document CHEMBL1629690, “Development of hexadecyloxypropyl tenofovir (CMX157) for treatment of infection caused by wild-type and nucleoside/nucleotide-resistant HIV” (Antimicrob Agents Chemother, 2010):
# What was measured:
# [1] = tested on: Human immunodeficiency virus 1; assay: Antiviral activity against HIV1 isolate 212 harboring reverse transcriptase L210W/T215Y mutant gene by phenosense assay relative to wild type; type: functional
# How it was run: (§1)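 PhenoSense HIV recombinant virus assay: patient-derived HIV-1 with major NRTI resistance mutations tested against increasing drug concentrations to give inhibition curves. EC50 is the concentration giving 50% inhibition. Fold change is the test recombinant EC50 divided by the EC50 of a drug-sensitive wild-type reference virus. Panel of 30 NRTI-resistant isolates plus two wild-type viruses.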
# [2] = tested on: Human immunodeficiency virus 1; assay: Antiviral activity against HIV1 isolate 071 harboring reverse transcriptase 65R/S68N/184V mutant gene by phenosense assay; type: functional, organism-based; settings: Human immunodeficiency virus 1, isolate 071
# How it was run: (§2)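 Recombinant-virus PhenoSense HIV assay run on a panel of 30 NRTI-resistant HIV-1 mutants and two wild-type viruses. Each virus is tested across increasing drug concentrations to give an inhibition curve and EC50. Fold change is the test recombinant EC50 divided by the EC50 of the drug-sensitive wild-type reference virus.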
# [3] = tested on: Human immunodeficiency virus 1; assay: Antiviral activity against HIV1 NL 4-3 expressing wild type reverse transcriptase infected in human PBMC by ELISA; type: functional, organism-based; settings: Human immunodeficiency virus 1, NL 4-3
# How it was run: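 Fresh donor PBMCs, HIV- and HBV-seronegative, were stimulated with 4 μg/ml PHA for 48 to 72 h and kept on 20 U/ml rhIL-2. Cells pooled from at least two donors were seeded at 5 × 10^4 per well and infected at MOI ~0.1. Nine compound concentrations were run in triplicate wells for 7 days.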
# [4] = tested on: Human immunodeficiency virus 1; assay: Antiviral activity against HIV1 isolate 206 harboring reverse transcriptase D67N/K70R mutant gene by phenosense assay; type: functional, organism-based; settings: Human immunodeficiency virus 1, isolate 206; how it was run: as §1
# [5] = tested on: Human immunodeficiency virus 1; assay: Antiviral activity against HIV1 isolate 069 harboring reverse transcriptase D67E/T69SSG/V75M/M184V/L210W/T215Y mutant gene by phenosense assay; type: functional, organism-based; settings: Human immunodeficiency virus 1, isolate 069; how it was run: as §2
# [6] = tested on: Human immunodeficiency virus 1; assay: Antiviral activity against HIV1 isolate 188 harboring reverse transcriptase T215Y/M184V mutant gene by phenosense assay relative to wild type; type: functional; how it was run: as §2
# [7] = tested on: Human immunodeficiency virus 1; assay: Antiviral activity against HIV1 isolate 194 harboring reverse transcriptase M41L/T215Y/M184V mutant gene by phenosense assay relative to wild type; type: functional; how it was run: as §2
# [8] = tested on: Human immunodeficiency virus 1; assay: Antiviral activity against HIV1 isolate 174 harboring reverse transcriptase M184V mutant gene obtained as site-directed mutant of NL4-3 by phenosense assay relative to wild type; type: functional; how it was run: as §2
# [9] = tested on: Human immunodeficiency virus 1; assay: Antiviral activity against HIV1 isolate 174 harboring reverse transcriptase M184V mutant gene obtained as site-directed mutant of NL4-3 by phenosense assay; type: functional, organism-based; settings: Human immunodeficiency virus 1, isolate 174; how it was run: as §2
# [10] = tested on: Human immunodeficiency virus 1; assay: Antiviral activity against HIV1 isolate 056 expressing wild type reverse transcriptase gene by phenosense assay; type: functional, organism-based; settings: Human immunodeficiency virus 1, isolate 056
# How it was run: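 In the PhenoSense recombinant virus assay, virus was tested against increasing drug concentrations. EC50 came from the inhibition curve and was compared with a drug-sensitive reference virus.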
# [11] = tested on: Human immunodeficiency virus 1; assay: Antiviral activity against HIV1 isolate 215 harboring reverse transcriptase D67N/K70E mutant gene by phenosense assay relative to wild type; type: functional; how it was run: as §1
# [12] = tested on: Human immunodeficiency virus 1; assay: Antiviral activity against HIV1 7324-1 harboring reverse transcriptase 41L/67N/69N/70R/215F/219E mutant gene infected in human PBMC by ELISA; type: functional, organism-based; settings: Human immunodeficiency virus 1, 7324-1
# How it was run: (§3)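 Fresh PBMCs pooled from at least two HIV- and HBV-seronegative donors, stimulated with PHA 4 μg/ml for 48–72 h and kept in rhIL-2 20 U/ml. Seeded at 5 × 10^4 cells/well and infected with RT-mutant HIV-1 clones at MOI ~0.1. Nine compound concentrations, triplicate wells, 7-day incubation. EC50 reported as mean ± SD of one to three independent experiments.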
# [13] = tested on: Human immunodeficiency virus 1; assay: Antiviral activity against HIV1 71361-1 harboring reverse transcriptase 65R mutant gene infected in human PBMC by ELISA; type: functional, organism-based; settings: Human immunodeficiency virus 1, 71361-1; how it was run: as §3
# [14] = tested on: Human immunodeficiency virus 1; assay: Antiviral activity against HIV1 isolate 162 harboring reverse transcriptase A62V/V75I/F77L/Y115F/F116Y/Q151M/M184V mutant gene by phenosense assay; type: functional, organism-based; settings: Human immunodeficiency virus 1, isolate 162; how it was run: as §2
# [15] = tested on: Human immunodeficiency virus 1; assay: Antiviral activity against HIV1 isolate 194 harboring reverse transcriptase M41L/T215Y/M184V mutant gene by phenosense assay; type: functional, organism-based; settings: Human immunodeficiency virus 1, isolate 194; how it was run: as §2
# [16] = tested on: Human immunodeficiency virus 1; assay: Antiviral activity against HIV1 isolate 070 harboring reverse transcriptase 65R/S68G mutant gene by phenosense assay; type: functional, organism-based; settings: Human immunodeficiency virus 1, isolate 070; how it was run: as §2
# [17] = tested on: Human immunodeficiency virus 1; assay: Antiviral activity against HIV1 isolate 200 harboring reverse transcriptase M41L/L210W/T215Y mutant gene by phenosense assay relative to wild type; type: functional; how it was run: as §2
# [18] = tested on: Human immunodeficiency virus 1; assay: Antiviral activity against HIV1 isolate 060 harboring reverse transcriptase M41L/D67N/K70R/L210W/T215Y/K219E mutant gene by phenosense assay relative to wild type; type: functional; how it was run: as §2
# [19] = tested on: Human immunodeficiency virus 1; assay: Antiviral activity against HIV1 isolate 166 harboring reverse transcriptase L74V mutant gene obtained as site-directed mutant of NL4-3 by phenosense assay; type: functional, organism-based; settings: Human immunodeficiency virus 1, isolate 166; how it was run: as §2
# [20] = tested on: Human immunodeficiency virus 1; assay: Antiviral activity against HIV1 isolate 204 harboring reverse transcriptase M41L/L210W/T215Y/M184V mutant gene by phenosense assay relative to wild type; type: functional; how it was run: as §1
# [21] = tested on: Human immunodeficiency virus 1; assay: Antiviral activity against HIV1 isolate 211 harboring reverse transcriptase D67N/K70R/T215F/K219E/M184V mutant gene by phenosense assay relative to wild type; type: functional; how it was run: as §1
# [22] = tested on: Human immunodeficiency virus 1; assay: Antiviral activity against HIV1 isolate 220 harboring reverse transcriptase K70E/M184V mutant gene by phenosense assay; type: functional, organism-based; settings: Human immunodeficiency virus 1, isolate 220; how it was run: as §1
# [23] = tested on: Human immunodeficiency virus 1; assay: Antiviral activity against HIV1 8415-2 harboring reverse transcriptase 65R/184V mutant gene infected in human PBMC by ELISA; type: functional, organism-based; settings: Human immunodeficiency virus 1, 8415-2; how it was run: as §3
# [24] = tested on: Human immunodeficiency virus 1; assay: Antiviral activity against HIV1 isolate 192 harboring reverse transcriptase M41L/T215Y mutant gene by phenosense assay relative to wild type; type: functional; how it was run: as §2
# [25] = tested on: Human immunodeficiency virus 1; assay: Antiviral activity against HIV1 isolate 070 harboring reverse transcriptase 65R/S68G mutant gene by phenosense assay relative to wild type; type: functional; how it was run: as §2
# [26] = tested on: Human immunodeficiency virus 1; assay: Antiviral activity against HIV1 isolate 220 harboring reverse transcriptase K70E/M184V mutant gene by phenosense assay relative to wild type; type: functional; how it was run: as §1
# [27] = tested on: Human immunodeficiency virus 1; assay: Antiviral activity against HIV1 isolate 204 harboring reverse transcriptase M41L/L210W/T215Y/M184V mutant gene by phenosense assay; type: functional, organism-based; settings: Human immunodeficiency virus 1, isolate 204; how it was run: as §1
# [28] = tested on: Human immunodeficiency virus 1; assay: Antiviral activity against HIV1 isolate 067 harboring reverse transcriptase A62V/D67G/T69SVG/V75I/T215I mutant gene by phenosense assay relative to wild type; type: functional; how it was run: as §2
# [29] = tested on: Human immunodeficiency virus 1; assay: Antiviral activity against HIV1 isolate 060 harboring reverse transcriptase M41L/D67N/K70R/L210W/T215Y/K219E mutant gene by phenosense assay; type: functional, organism-based; settings: Human immunodeficiency virus 1, isolate 060; how it was run: as §2
# [30] = tested on: Human immunodeficiency virus 1; assay: Antiviral activity against HIV1 isolate 217 harboring reverse transcriptase D67N/K70E/M184V mutant gene by phenosense assay relative to wild type; type: functional; how it was run: as §1
# [31] = tested on: Human immunodeficiency virus 1; assay: Antiviral activity against HIV1 isolate 212 harboring reverse transcriptase L210W/T215Y mutant gene by phenosense assay; type: functional, organism-based; settings: Human immunodeficiency virus 1, isolate 212; how it was run: as §1
smiles,measurement,setting,value
CCCCCCCCCCCCCCCCOCCCOP(=O)(O)CO[C@H](C)Cn1cnc2c(N)ncnc21 [TENOFOVIR EXALIDEX],fold change (FC),[1],1.5
same,EC50,[2],2.7 nM
same,EC50,[3],1.5 nM
same,EC50,[4],5.6 nM
same,EC50,[5],11 nM
same,fold change (FC),[6],0.9
same,fold change (FC),[7],1.6
same,fold change (FC),[8],0.62
same,EC50,[9],1.2 nM
same,EC50,[10],1.7 nM
same,fold change (FC),[11],1.2
same,EC50,[12],3.8 nM
same,EC50,[13],13 nM
same,EC50,[14],3.1 nM
same,EC50,[15],2.9 nM
same,EC50,[16],3.6 nM
same,fold change (FC),[17],3.2
same,fold change (FC),[18],3.3
same,EC50,[19],1.5 nM
same,fold change (FC),[20],1.4
same,fold change (FC),[21],1
same,EC50,[22],1.3 nM
same,EC50,[23],1.8 nM
same,fold change (FC),[24],2.1
same,fold change (FC),[25],1.9
same,fold change (FC),[26],0.71
same,EC50,[27],2.5 nM
same,fold change (FC),[28],31
same,EC50,[29],9.6 nM
same,fold change (FC),[30],0.78
same,EC50,[31],2.8 nM
